Source: ChEMBL document CHEMBL5329176, “Design, synthesis, and biological evaluation of novel pyrimidin-2-amine derivatives as potent PLK4 inhibitors” (RSC Med Chem, 2023)

Legend:
[1] = molecular target: T1, Serine/threonine-protein kinase PLK4 (Homo sapiens, UniProt O00444); assay: Inhibition of human recombinant PLK4 incubated for 1 hrs by LanthaScreen Eu kinase FRET assay
T1 sequence (O00444 whole entry): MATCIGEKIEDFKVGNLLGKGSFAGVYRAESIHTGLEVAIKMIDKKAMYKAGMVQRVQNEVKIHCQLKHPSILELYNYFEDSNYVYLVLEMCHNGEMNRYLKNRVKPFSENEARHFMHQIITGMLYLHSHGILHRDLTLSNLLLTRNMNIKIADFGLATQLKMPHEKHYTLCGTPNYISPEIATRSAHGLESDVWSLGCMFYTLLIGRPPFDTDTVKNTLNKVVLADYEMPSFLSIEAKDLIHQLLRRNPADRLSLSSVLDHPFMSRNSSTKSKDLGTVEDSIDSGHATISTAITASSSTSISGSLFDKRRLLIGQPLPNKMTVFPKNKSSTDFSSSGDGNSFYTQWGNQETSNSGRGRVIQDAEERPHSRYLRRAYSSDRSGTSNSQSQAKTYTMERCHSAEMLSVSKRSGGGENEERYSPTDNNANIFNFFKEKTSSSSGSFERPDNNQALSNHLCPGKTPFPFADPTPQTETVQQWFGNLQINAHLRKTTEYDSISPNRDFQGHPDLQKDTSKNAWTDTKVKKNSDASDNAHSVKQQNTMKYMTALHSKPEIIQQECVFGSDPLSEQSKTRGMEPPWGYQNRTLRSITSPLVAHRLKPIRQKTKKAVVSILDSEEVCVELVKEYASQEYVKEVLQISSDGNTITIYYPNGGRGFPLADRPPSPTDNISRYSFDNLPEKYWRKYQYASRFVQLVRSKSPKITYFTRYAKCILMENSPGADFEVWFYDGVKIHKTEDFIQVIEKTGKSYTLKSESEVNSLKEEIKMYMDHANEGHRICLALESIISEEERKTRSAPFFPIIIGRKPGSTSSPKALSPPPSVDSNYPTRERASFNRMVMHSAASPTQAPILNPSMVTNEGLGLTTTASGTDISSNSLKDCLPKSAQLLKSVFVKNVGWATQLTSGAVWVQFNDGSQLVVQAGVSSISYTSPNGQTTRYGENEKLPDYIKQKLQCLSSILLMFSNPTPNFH

[2] = tested on: MCF7; assay: Antiproliferative activity against human MCF7 cells assessed as cell growth inhibition incubated for 5 days by MTT assay; type: functional, cell-based; details: MCF7, 120 h
[3] = tested on: BT-474; assay: Antiproliferative activity against human BT-474 cells assessed as cell growth inhibition incubated for 5 days by MTT assay; type: functional, cell-based; details: BT-474, 120 h
[4] = tested on: MDA-MB-231; assay: Antiproliferative activity against human MDA-MB-231 cells assessed as cell growth inhibition incubated for 5 days by MTT assay; type: functional, cell-based; details: MDA-MB-231, 120 h
[5] = Metabolic stability in human liver microsomes assessed as half life in presence of NADPH as co-foctor incubated for 60 mins by LC-MS/MS analysis; type: ADME, Microsome
[6] = Metabolic stability in human liver microsomes assessed as intrinsic clearance in presence of NADPH as co-foctor incubated for 60 mins by LC-MS/MS analysis; type: ADME, Microsome; details: read-out: CLH
[7] = Metabolic stability in human liver microsomes assessed as parent compound remaining in presence of NADPH as co-foctor and measured after 60 mins by LC-MS/MS analysis; type: ADME, Microsome; details: read-out: Stability
[8] = Metabolic stability in human liver microsomes assessed as parent compound remaining in absence of NADPH as co-foctor and measured after 60 mins by LC-MS/MS analysis; type: ADME, Microsome; details: read-out: Stability
[9] = Metabolic stability in human plasma assessed as parent compound remaining and measured after 0 mins by LC-MS/MS analysis; type: ADME, cell-free; details: read-out: Stability
Outline: (§1)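 Pooled frozen plasma was thawed at 37 °C and centrifuged to remove clots. Compound was spiked to a final 2 μM (duplicate) and incubated at 37 °C. At 0, 10, 30, 60 and 120 min, protein was precipitated with acetonitrile stop solution containing tolbutamide and labetalol internal standards. Samples were centrifuged at 4000 rpm and 4 °C, and the supernatant was analysed by LC–MS/MS.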

[10] = Metabolic stability in human plasma assessed as parent compound remaining and measured after 10 mins by LC-MS/MS analysis; type: ADME, cell-free; details: read-out: Stability; outline: as §1
[11] = Metabolic stability in human plasma assessed as parent compound remaining and measured after 30 mins by LC-MS/MS analysis; type: ADME, cell-free; details: read-out: Stability; outline: as §1
[12] = Metabolic stability in human plasma assessed as parent compound remaining and measured after 60 mins by LC-MS/MS analysis; type: ADME, cell-free; details: read-out: Stability; outline: as §1
[13] = Metabolic stability in human plasma assessed as parent compound remaining and measured after 120 mins by LC-MS/MS analysis; type: ADME, cell-free; details: read-out: Stability; outline: as §1
[14] = Metabolic stability in human plasma assessed as half life and measured upto 120 mins by LC-MS/MS analysis; type: ADME, cell-free; outline: as §1
[15] = molecular target: T2, CYP1A2 (Homo sapiens, UniProt P05177); assay: Inhibition of CYP1A2 in human liver microsomes at 10 uM preincubated for 10 mins followed by NADPH cofactor addition and measured after 10 mins by LC-MS/MS analysis; type: ADME, Microsome; details: time 20 min
T2 sequence (P05177 whole entry): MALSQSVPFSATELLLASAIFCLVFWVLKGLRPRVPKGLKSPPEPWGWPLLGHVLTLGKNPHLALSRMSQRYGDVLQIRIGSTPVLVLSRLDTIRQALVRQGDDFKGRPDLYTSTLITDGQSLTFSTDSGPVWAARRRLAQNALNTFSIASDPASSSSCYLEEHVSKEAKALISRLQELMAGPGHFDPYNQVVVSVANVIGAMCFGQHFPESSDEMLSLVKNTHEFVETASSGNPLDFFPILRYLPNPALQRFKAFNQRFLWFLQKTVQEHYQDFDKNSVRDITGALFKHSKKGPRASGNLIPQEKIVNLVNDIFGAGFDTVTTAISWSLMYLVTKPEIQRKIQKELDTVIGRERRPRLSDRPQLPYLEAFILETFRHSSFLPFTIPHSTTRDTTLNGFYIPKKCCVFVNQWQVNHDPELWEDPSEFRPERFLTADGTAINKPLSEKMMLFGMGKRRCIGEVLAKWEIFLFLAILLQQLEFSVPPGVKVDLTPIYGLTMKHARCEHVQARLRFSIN
Outline: (§2)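 Human liver microsome (HLM) incubation with isoform-specific substrate solutions. Test compound was added from a 100× working solution. Mixture was pre-warmed about 10 min at 37 °C, then NADPH cofactor was added and incubated 10 min at 37 °C. The reaction was stopped with cold stop solution, centrifuged at 4000 rpm for 20 min, and the supernatant was diluted and analysed by LC–MS/MS.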

[16] = molecular target: CYP2C9 (Homo sapiens, UniProt P11712); assay: Inhibition of CYP2C9 in human liver microsomes at 10 uM preincubated for 10 mins followed by NADPH cofactor addition and measured after 10 mins by LC-MS/MS analysis; type: ADME, Microsome; details: time 20 min
[17] = molecular target: CYP2C19 (Homo sapiens, UniProt P33261); assay: Inhibition of CYP2C19 in human liver microsomes at 10 uM preincubated for 10 mins followed by NADPH cofactor addition and measured after 10 mins by LC-MS/MS analysis; type: ADME, Microsome; details: time 20 min; outline: as §2
[18] = molecular target: CYP2D6 (Homo sapiens, UniProt P10635); assay: Inhibition of CYP2D6 in human liver microsomes at 10 uM preincubated for 10 mins followed by NADPH cofactor addition and measured after 10 mins by LC-MS/MS analysis; type: ADME, Microsome; details: time 20 min; outline: as §2
[19] = molecular target: CYP3A4 (Homo sapiens, UniProt P08684); assay: Inhibition of CYP3A4 in human liver microsomes at 10 uM preincubated for 10 mins followed by NADPH cofactor addition and measured after 10 mins by LC-MS/MS analysis; type: ADME, Microsome; details: time 20 min; outline: as §2
Chain of CYP3A4 (P08684 whole entry): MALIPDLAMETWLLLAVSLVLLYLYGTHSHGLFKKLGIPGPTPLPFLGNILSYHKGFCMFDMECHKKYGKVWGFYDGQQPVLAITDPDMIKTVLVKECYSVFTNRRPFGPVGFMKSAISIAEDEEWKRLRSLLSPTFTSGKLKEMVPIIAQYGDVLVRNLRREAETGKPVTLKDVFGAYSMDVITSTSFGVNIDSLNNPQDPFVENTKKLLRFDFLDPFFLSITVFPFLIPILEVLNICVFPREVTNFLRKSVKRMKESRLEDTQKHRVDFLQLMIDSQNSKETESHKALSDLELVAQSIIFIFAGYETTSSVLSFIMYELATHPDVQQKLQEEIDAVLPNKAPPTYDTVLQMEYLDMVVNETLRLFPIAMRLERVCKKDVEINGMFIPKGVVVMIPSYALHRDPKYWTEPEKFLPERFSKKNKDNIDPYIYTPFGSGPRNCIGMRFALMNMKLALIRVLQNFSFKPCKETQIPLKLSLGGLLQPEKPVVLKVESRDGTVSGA

Chain of CYP2D6 (P10635 whole entry): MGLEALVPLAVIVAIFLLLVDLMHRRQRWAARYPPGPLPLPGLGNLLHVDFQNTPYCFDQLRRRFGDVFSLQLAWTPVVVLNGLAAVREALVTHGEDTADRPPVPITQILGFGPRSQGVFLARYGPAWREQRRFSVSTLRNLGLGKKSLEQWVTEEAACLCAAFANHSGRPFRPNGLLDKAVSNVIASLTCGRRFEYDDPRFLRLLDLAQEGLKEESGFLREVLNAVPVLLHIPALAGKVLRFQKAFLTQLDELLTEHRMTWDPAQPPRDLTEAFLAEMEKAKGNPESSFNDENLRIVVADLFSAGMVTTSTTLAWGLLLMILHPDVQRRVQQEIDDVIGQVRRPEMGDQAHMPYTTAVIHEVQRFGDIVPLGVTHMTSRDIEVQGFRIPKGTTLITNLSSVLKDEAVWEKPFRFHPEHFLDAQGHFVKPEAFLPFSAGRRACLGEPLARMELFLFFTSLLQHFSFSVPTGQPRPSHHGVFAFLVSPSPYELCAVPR
Chain of CYP2C19 (P33261 whole entry): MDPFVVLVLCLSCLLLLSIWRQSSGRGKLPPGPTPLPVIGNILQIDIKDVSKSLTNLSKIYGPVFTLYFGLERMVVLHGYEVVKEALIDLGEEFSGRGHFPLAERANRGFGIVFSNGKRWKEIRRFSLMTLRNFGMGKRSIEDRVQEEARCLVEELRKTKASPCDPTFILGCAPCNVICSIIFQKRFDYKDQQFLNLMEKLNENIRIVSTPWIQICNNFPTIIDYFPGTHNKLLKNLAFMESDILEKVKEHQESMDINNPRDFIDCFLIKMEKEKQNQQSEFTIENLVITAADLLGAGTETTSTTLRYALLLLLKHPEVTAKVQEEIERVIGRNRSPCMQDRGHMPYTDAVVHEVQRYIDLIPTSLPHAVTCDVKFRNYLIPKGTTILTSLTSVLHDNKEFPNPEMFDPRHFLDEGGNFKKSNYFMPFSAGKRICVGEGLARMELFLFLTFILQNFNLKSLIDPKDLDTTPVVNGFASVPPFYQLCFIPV
Chain of CYP2C9 (P11712 whole entry): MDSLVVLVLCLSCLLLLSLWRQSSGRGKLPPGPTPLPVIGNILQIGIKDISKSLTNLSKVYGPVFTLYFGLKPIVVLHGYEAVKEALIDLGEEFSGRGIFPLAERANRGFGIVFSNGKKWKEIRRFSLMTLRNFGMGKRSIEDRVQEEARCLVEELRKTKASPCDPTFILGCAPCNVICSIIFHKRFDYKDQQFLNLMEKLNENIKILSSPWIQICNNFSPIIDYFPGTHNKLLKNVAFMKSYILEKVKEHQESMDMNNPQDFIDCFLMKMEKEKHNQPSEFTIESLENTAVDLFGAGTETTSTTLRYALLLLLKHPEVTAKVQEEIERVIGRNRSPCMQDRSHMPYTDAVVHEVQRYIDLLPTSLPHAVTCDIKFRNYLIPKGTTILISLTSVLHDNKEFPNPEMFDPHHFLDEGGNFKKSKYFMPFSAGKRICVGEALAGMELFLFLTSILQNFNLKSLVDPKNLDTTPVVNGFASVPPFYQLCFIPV

## c1cc(Sc2ccc3[nH]ncc3c2)nc(Nc2ccc(N3CCOCC3)cc2)n1
[1]
  IC50: 125 nM

## Brc1ccc(Sc2ccnc(Nc3ccc(N4CCOCC4)cc3)n2)cc1
[1]
  IC50: 189 nM

## Nc1ccc(Sc2ccnc(Nc3ccc(N4CCSCC4)cc3)n2)cc1
[1]
  IC50: 1100 nM

## Fc1ccc(Sc2ccnc(Nc3ccc(N4CCOCC4)cc3)n2)cc1
[1]
  IC50: 198 nM

## CN(C)c1ccc(Sc2ccnc(Nc3ccc(N4CCOCC4)cc3)n2)cc1
[1]
  IC50: 313 nM

## Nc1ccc(Sc2ccnc(Nc3cccc(CN4CCOCC4)c3)n2)cc1
[1]
  IC50: 137 nM

## Nc1ccc(Sc2ccnc(Nc3ccccc3)n2)cc1
[1]
  IC50: 519 nM

## Nc1ccc(Sc2ccnc(Nc3ccc(NC4CCNCC4)cc3)n2)cc1
[1]
  IC50: 57 nM

## Nc1ccc(Sc2ccnc(Nc3ccc(N4CCOCC4)cc3)n2)cc1F
[1]
  IC50: 56 nM

## Fc1ccccc1Sc1ccnc(Nc2ccc(N3CCOCC3)cc2)n1
[1]
  IC50: 136 nM

## Nc1ccc(Sc2ccnc(Nc3ccc(NC4CCNC4)cc3)n2)cc1 (stereo unspecified)
[1]
  IC50: 80 nM

## Clc1ccc(Sc2ccnc(Nc3ccc(N4CCOCC4)cc3)n2)cc1
[1]
  IC50: 149 nM

## Clc1ccccc1Sc1ccnc(Nc2ccc(N3CCOCC3)cc2)n1
[1]
  IC50: 142 nM

## Nc1ccc(Sc2ccnc(Nc3cccc(N4CCOCC4)c3)n2)cc1
[1]
  IC50: 45 nM
[2]
  IC50: > 20000 nM
[3]
  IC50: 12900 nM
[4]
  IC50: 5150 nM

## Clc1cccc(Sc2ccnc(Nc3ccc(N4CCOCC4)cc3)n2)c1
[1]
  IC50: 1430 nM

## c1ccc(CNc2ccnc(Nc3ccc(N4CCOCC4)cc3)n2)cc1
[1]
  IC50: 176 nM

## CNc1ccc(Sc2ccnc(Nc3ccc(N4CCOCC4)cc3)n2)cc1
[1]
  IC50: 71 nM

## Fc1cccc(Sc2ccnc(Nc3ccc(N4CCOCC4)cc3)n2)c1
[1]
  IC50: 79 nM

## Nc1ccc(Sc2ccnc(Nc3ccc(N4CCNCC4)cc3)n2)cc1
[1]
  IC50: 139 nM

## c1ccc(Sc2ccnc(Nc3ccc(N4CCOCC4)cc3)n2)cc1
[1]
  IC50: 31 nM
[2]
  IC50: > 20000 nM
[3]
  IC50: > 20000 nM
[4]
  IC50: 7570 nM

## c1ccc(Nc2ccnc(Nc3ccc(N4CCOCC4)cc3)n2)cc1
[1]
  IC50: 65 nM

## Brc1cccc(Sc2ccnc(Nc3ccc(N4CCOCC4)cc3)n2)c1
[1]
  IC50: 2380 nM

## Nc1cccc(Sc2ccnc(Nc3ccc(N4CCOCC4)cc3)n2)c1
[1]
  IC50: 153 nM

## Nc1ccc(Sc2ccnc(Nc3ccc(NC4CCOCC4)cc3)n2)cc1
[1]
  IC50: 7 nM
[5]
  half-life: > 2.42 h
[6]
  microsomal CLint: < 9.6 µL/min/mg
[7]
  remaining at 1 h: 100%
[8]
  remaining at 1 h: 104%
[2]
  IC50: 1440 nM
[3]
  IC50: 7810 nM
[4]
  IC50: 2130 nM
[9]
  remaining at 0 h: 100%
[10]
  remaining at 10 min: 105%
[11]
  remaining at 0.5 h: 114%
[12]
  remaining at 1 h: 107%
[13]
  remaining at 2 h: 104%
[14]
  half-life: > 4.82 h
[15]
  inhibition at 10 min, 10 µM: 33.1%
[16]
  inhibition at 10 min, 10 µM: 42.9%
[17]
  inhibition at 10 min, 10 µM: 48.7%
[18]
  inhibition at 10 min, 10 µM: 8%
[19]
  inhibition at 10 min, 10 µM: 14.4%

## c1ccc2c(Sc3ccnc(Nc4ccc(N5CCOCC5)cc4)n3)cccc2c1
[1]
  IC50: 177 nM

## COC(=O)c1cc(Nc2nccc(Sc3ccc(N)cc3)n2)ccc1NC1CCOCC1
[1]
  IC50: 6620 nM

## Nc1ccc(Sc2ccnc(Nc3ccc(C(=O)N4CCOCC4)cc3)n2)cc1
[1]
  IC50: 39 nM
[2]
  IC50: 3860 nM
[3]
  IC50: 16200 nM
[4]
  IC50: 4470 nM

## Nc1ccc(Sc2ccnc(Nc3ccc(CN4CCOCC4)cc3)n2)cc1
[1]
  IC50: 64 nM

## Nc1ccccc1Sc1ccnc(Nc2ccc(N3CCOCC3)cc2)n1
[1]
  IC50: 297 nM

## c1cc(Sc2ccnc(Nc3ccc(N4CCOCC4)cc3)n2)c2cccnc2c1
[1]
  IC50: 46 nM
[2]
  IC50: > 20000 nM
[3]
  IC50: > 20000 nM
[4]
  IC50: 6480 nM

## Brc1ccccc1Sc1ccnc(Nc2ccc(N3CCOCC3)cc2)n1
[1]
  IC50: 219 nM

## Nc1ccc(Sc2ccnc(Nc3ccc(CN4CCNCC4)cc3)n2)cc1
[1]
  IC50: 379 nM

## c1ccc(Oc2ccnc(Nc3ccc(N4CCOCC4)cc3)n2)cc1
[1]
  IC50: 81 nM

## Nc1ccc(Sc2ccnc(Nc3ccc(N4CCOCC4)cc3)n2)cc1
[1]
  IC50: 17 nM
[5]
  half-life: 0.972 h
[6]
  microsomal CLint: 23.8 µL/min/mg
[7]
  remaining at 1 h: 48.7%
[8]
  remaining at 1 h: 94.4%
[2]
  IC50: 8720 nM
[3]
  IC50: > 20000 nM
[4]
  IC50: 5110 nM

## Nc1ccc(Sc2ccnc(Nc3ccc(N4CCOCC4)cc3)n2)c(F)c1
[1]
  IC50: 35 nM
[2]
  IC50: 3450 nM
[3]
  IC50: 9320 nM
[4]
  IC50: 8080 nM

## CNC(=O)c1ccccc1Sc1ccnc(Nc2ccc(N3CCOCC3)cc2)n1
[1]
  IC50: 102 nM
